Molecules are shown by their SMILES. Bounds are passed on as bounds.

One experiment deals with Blood. The experiment in a line: Inhibition of LPS-induced TNFalpha production in human whole blood by immunoassay. It counts as functional, tissue-based. In outline: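 Human whole blood from consenting volunteers, 988 µL aliquots, was mixed with compound in DMSO and LPS at a final 10 µg/mL, then incubated 6 h at 37 °C. Samples were chilled and spun, and plasma TNFα was measured by immunoassay. Percent inhibition was taken relative to LPS control after subtracting the unstimulated negative control. IC50 from N = 3–4.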

Experiment [1] concerns Mus musculus. The experiment can be described thus: Inhibition of LPS-induced TNFalpha production in mouse at 50 mg/kg, po after 1 hr by ELISA. It counts as functional. In outline: (§1)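 Mice were fasted overnight with water allowed. Compound was given orally as a suspension in 0.5% CMC at 10 mL/kg. After 30 min, LPS in saline was injected iv at 0.45 mg/10 mL/kg. Heparinized vena cava blood was drawn 1 h later and plasma TNFα measured by ELISA. Percent inhibition was taken versus vehicle/LPS control after subtracting normal mice. N = 5.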
Background: In an ELISA, binding on a coated surface is turned into a signal by an enzyme label.

Experiment [2] concerns Mus musculus. The experiment can be described thus: Inhibition of LPS-induced TNFalpha production in mouse at 20 mg/kg, po after 1 hr by ELISA. It counts as functional. In outline: as §1
For experiment [3], the system named is Mus musculus. The experiment in a line: Inhibition of LPS-induced TNFalpha production in orally dosed mouse after 1 hr by ELISA. In kind it is functional. The note with it: po, read-out: ID50 (the source's name). In short, it runs like this: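 Mice fasted overnight (water allowed), then given compound orally as a suspension in 0.5% CMC at 10 mL/kg; controls received vehicle alone. 30 min later LPS in saline was injected i.v. at 0.45 mg/10 mL/kg; normal mice got saline. After 1 h, heparinised vena cava blood was spun and plasma TNFα measured by ELISA. % inhibition was taken against normal and control mice; ID50 derived. N = 5.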

For the molecule `Fc1ccc(-c2[nH]cc(CCCN3CCOCC3)c2-c2ccncc2)cc1`, in the experiment with Blood, the IC50 is > 30 µM.
The same measure, in the same setting: the figure for `Fc1ccc(-c2[nH]cc(CCCN3CCCCC3)c2-c2ccncc2)cc1` is 28.4 µM; for `CNCCCc1c[nH]c(-c2ccc(F)cc2)c1-c1ccncc1` it is 14.7 µM.
For `Fc1ccc(-c2[nH]cc(-c3ccncc3)c2-c2ccncc2)cc1`, the inhibition in vivo at 50 mg/kg in the experiment on Mus musculus [1] was found to be 24.5%. Moreover, in the experiment with Blood, the IC50 is > 30 µM.
For `OC1(c2c[nH]c(-c3ccc(F)cc3)c2-c2ccncc2)CCNCC1`, the inhibition in vivo at 20 mg/kg with Mus musculus [2] is -2.7%. In the experiment on Blood, the IC50 was > 30 µM.
`CN(C)CCCc1c[nH]c(-c2ccc(F)cc2)c1-c1ccncc1` came in with an IC50 with Blood of 22.4 µM. That is a double-digit micromolar value.
In turn, `C[S+]([O-])c1ccc(-c2nc(-c3ccc(F)cc3)c(-c3ccncc3)[nH]2)cc1` (configuration not stated) [SB-203580] displayed an IC50 in the experiment with Blood of 6.4 µM. Also, the ED50 with Mus musculus [3] is 27.9 mg/kg.
As to `Fc1ccc(-c2[nH]cc(CCCN3CCNCC3)c2-c2ccncc2)cc1`, the IC50 in the experiment with Blood was > 30 µM.
The same measure, in the same setting: the figure for `CN1CCN(CCCc2c[nH]c(-c3ccc(F)cc3)c2-c2ccncc2)CC1` is > 30 µM.
For `NCc1c[nH]c(-c2ccc(F)cc2)c1-c1ccncc1`, the IC50 in the experiment with Blood was > 30 µM.
As to `NCCCc1c[nH]c(-c2ccc(F)cc2)c1-c1ccncc1`, half-maximal inhibition in the experiment on Blood (IC50) required 4.76 µM. In other words, the single-digit micromolar range.
On the same count and under the same terms, the same measure for `CC(=O)NCCCc1c[nH]c(-c2ccc(F)cc2)c1-c1ccncc1`: > 30 µM; for `Fc1ccc(-c2[nH]cc(CCCN3CCSCC3)c2-c2ccncc2)cc1`: > 30 µM.
Still for that read-out and setting: the figure for `Fc1ccc(-c2[nH]cc(CCCN3CCN(Cc4ccccc4)CC3)c2-c2ccncc2)cc1` is > 30 µM.
Turning to `Fc1ccc(-c2[nH]cc(C3=CCNCC3)c2-c2ccncc2)cc1`, inhibition with Blood was half-maximal at 1.86 µM (IC50). Besides, in the experiment on Mus musculus [3], the ED50 was 5.98 mg/kg.
In turn, `NCCCCc1c[nH]c(-c2ccc(F)cc2)c1-c1ccncc1` registered a half-maximal inhibitory concentration (IC50) with Blood of 13.8 µM. In other words, the double-digit micromolar range.
As for `Fc1ccc(-c2[nH]cc(C3CCNCC3)c2-c2ccncc2)cc1`, in the experiment on Blood, the IC50 was found to be 2.98 µM. The ED50 in the experiment on Mus musculus [3] came out at 17.9 mg/kg.

In general, IC50 refers to the midpoint of a concentration-inhibition curve. Higher therefore signals weaker potency in that assay. In general, inhibition in vivo refers to the relative decrease from the control value, in per cent.

(Values after ChEMBL document CHEMBL1153459, “Tetrahydropyridine derivatives with inhibitory activity on the production of proinflammatory cytokines: part 1” (Bioorg Med Chem Lett, 2009).)
